Here are results for 7 compounds from article PMC6506245 (Science Advances, 2019).

Read-outs that look alike come from different tables or passages of the source. Bridge positions count the residues as written; N and C are the ends. Square brackets hold non-standard residues; d marks the D form. Peptide text beside a SMILES is read from it. * marks the point of attachment. Biotin = O=C1N[C@H]2[C@H](CS[C@H]2CCCCC(=O)*)N1; 2Nal = N[C@@H](Cc1ccc2ccccc2c1)C(=O)O; S5 = C=CCCC[C@](C)(N)C(=O)O

For data set [1], the target named is T1, β-cat (Homo sapiens, UniProt P35222).
T1 sequence (P35222 1-781): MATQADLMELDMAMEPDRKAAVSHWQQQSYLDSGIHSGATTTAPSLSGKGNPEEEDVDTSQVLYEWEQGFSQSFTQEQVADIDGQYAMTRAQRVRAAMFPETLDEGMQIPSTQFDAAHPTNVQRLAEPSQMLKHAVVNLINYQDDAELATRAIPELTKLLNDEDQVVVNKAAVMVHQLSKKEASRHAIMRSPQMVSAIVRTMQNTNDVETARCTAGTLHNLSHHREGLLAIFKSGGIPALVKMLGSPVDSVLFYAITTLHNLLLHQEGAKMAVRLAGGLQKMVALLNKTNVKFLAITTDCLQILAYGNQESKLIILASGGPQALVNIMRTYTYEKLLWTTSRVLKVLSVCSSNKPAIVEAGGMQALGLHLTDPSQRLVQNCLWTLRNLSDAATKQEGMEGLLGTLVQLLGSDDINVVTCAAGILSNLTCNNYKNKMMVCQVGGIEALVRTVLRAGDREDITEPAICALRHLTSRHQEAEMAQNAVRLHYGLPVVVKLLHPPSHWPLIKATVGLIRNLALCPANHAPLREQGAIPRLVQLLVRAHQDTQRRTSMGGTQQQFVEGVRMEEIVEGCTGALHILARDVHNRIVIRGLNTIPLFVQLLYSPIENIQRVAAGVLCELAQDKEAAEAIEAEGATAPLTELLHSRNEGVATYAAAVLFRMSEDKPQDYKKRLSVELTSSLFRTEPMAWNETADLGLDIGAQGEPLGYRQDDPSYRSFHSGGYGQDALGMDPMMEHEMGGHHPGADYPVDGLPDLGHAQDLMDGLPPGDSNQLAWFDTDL
Nature of the data set: HTRF binding assay.

Data set [2] deals with T1, β-cat. As to the kind of experiment: ALPHA binding assay.
Data set [3] concerns Colo320DM cells. As to the kind of experiment: Colo320DM cell viability assay. The data set is classed as cell-based, human. To be noted: read-out: IC50, growth of Colo320DM, 72 h.
Data set [4] is described as follows: PK profiling in mice. In kind it is in vivo, BALB/c mice.
The nature of data set [5]: Dose-escalating toxicity study. The data set is classed as in vivo, BALB/c mice. The gist of the method:
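BALB/c mice received vehicle control or test compound at 10, 15 or 20 mg/kg by i.p. injection, once daily for 14 days. Serum chemistry and hematology were done after the 2-week treatment and compared with vehicle-treated animals.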

Data set [6] can be described thus: Plasma stability assay. The data set is classed as in vitro ADME, BALB/c nude mice. To be noted: BALB/c nude, mouse.
Data set [7] concerns the target histidine-tagged β-catenin (β-cat) protein (UniProt P35222). Nature of the data set: AlphaScreen or HTRF.

The Kd is the equilibrium constant for the complex coming apart. Lower therefore signals higher affinity. `CC[C@H](C)[C@H](NC(=O)[C@H](CC(=O)O)NC(=O)[C@H](CCCNC(=N)N)NC(=O)[C@H](CC(C)C)NC(=O)[C@@H](NC(=O)[C@H](CCC(N)=O)NC(=O)[C@H](CC(C)C)NC(=O)[C@H](CO)NC(=O)[C@H](CCCNC(=N)N)NC(=O)[C@H](CCC(=O)O)NC(=O)[C@H](CCCNC(=N)N)NC(=O)[C@H](Cc1c[nH]cn1)NC(=O)[C@H](CCC(=O)O)NC(=O)[C@H](CC(C)C)NC(=O)[C@H](CCC(N)=O)NC(=O)[C@H](CCC(=O)O)NC(=O)[C@H](CCC(N)=O)NC(=O)[C@H](CO)NC(=O)[C@H](CC(C)C)NC(=O)CCCC[C@@H]1SC[C@@H]2NC(=O)N[C@@H]21)[C@@H](C)O)C(=O)N[C@@H](CCC(N)=O)C(=O)N[C@@H](CCCNC(=N)N)C(=O)N[C@@H](CCSC)C(=O)N[C@@H](CC(C)C)C(=O)N[C@@H](Cc1ccccc1)C(=O)O` [BCL9-HD2A] (Biotin-LSQEQLEHRERSLQTLRDIQRMLF-OH): the Kd in data set [1] was determined as 0.0383 µM; in data set [2], 0.0143 µM.

Usually IC50 stands for the concentration needed to halve the response being measured. The term bioavailability denotes dose-corrected exposure relative to a reference, in per cent. As usually defined, the half-life is the time in which the quantity being followed falls by half. Low readings indicate rapid decline, high ones slow decline. `CC[C@H](C)[C@@H]1NC(=O)[C@@](C)(NC(=O)[C@H](CCCNC(=N)N)NC(=O)[C@H](CC(C)C)NC(=O)[C@@H](NC(=O)[C@H](CCC(N)=O)NC(=O)[C@H](CC(C)C)NC(C)=O)[C@@H](C)O)CCCC=CCCC[C@@](C)(C(=O)N[C@@H](CC(C)C)C(=O)N[C@@H](Cc2ccc3ccccc3c2)C(N)=O)NC(=O)[C@H](CCCNC(=N)N)NC(=O)[C@H](CCC(N)=O)NC1=O` [hsBCL9CT-24] (Ac-LQTLR[S5]IQR[S5]L[2Nal]-NH2; staple 6-10): the Kd in data set [2] was 0.00473 µM. In addition, the IC50 in data set [3] (CellTiter-Glo) turned out to be 1.45 µM. In data set [4] (BALB/c, mouse, plasma, sc, 10 mg/kg), this compound had a bioavailability of 56%. Also, the “Terminal t1/2” value in data set [4] (i.m. 5 mg/kg, BALB/c mice n = 2, table S2A) is 10.6 h. Also, the “survival in toxicity study” value in data set [5] (10, 15, or 20 mg/kg i.p., QD over 14 days) is recorded as “All animals survived the duration of study”. For the same compound, the “serum chemistry and hematology versus vehicle control” value in data set [5] (after a 2-week treatment period, 20 mg/kg QD (fig. S4I)) is “no difference”. The “toxicity in brain, lung, kidney, liver, heart, and spleen tissues by histology” value in data set [5] (i.p. QD over 14 days (fig. S4C: 10 mg/kg)) was “minimal toxicity”. In addition, in data set [6], the half-life at 2 µM stood at 5.13 h.

What is called share remaining is the share of the starting amount still present when the sample was taken. Low values mean a greater loss, high ones greater stability. For the compound `CCN(CC)CCOC(=O)c1ccc(N)cc1` [Procaine, reference compound], the share remaining at 1 h, 2 µM in data set [6] worked out at 0.02%.

As for `CCCC[C@H](NC(=O)[C@H](CCCNC(=N)N)NC(=O)[C@H](CCC(N)=O)NC(=O)[C@@H](NC(=O)[C@]1(C)CCCC=CCCC[C@](C)(NC(=O)[C@H](CC(C)C)NC(=O)[C@H](CO)NC(=O)[C@H](CCCNC(=N)N)NC(=O)[C@H](CCC(=O)O)NC(=O)[C@H](CCCNC(=N)N)NC(=O)[C@H](Cc2c[nH]cn2)NC(=O)[C@H](CCC(=O)O)NC(=O)[C@H](CC(C)C)NC(=O)[C@H](CCC(N)=O)NC(=O)[C@H](CCC(=O)O)NC(=O)[C@H](CCC(N)=O)NC(=O)[C@H](CO)NC(=O)[C@H](CC(C)C)NC(C)=O)C(=O)N[C@@H]([C@@H](C)O)C(=O)N[C@@H](CC(C)C)C(=O)N[C@@H](CCCNC(=N)N)C(=O)N1)[C@@H](C)CC)C(=O)N[C@@H](CC(C)C)C(=O)N[C@@H](Cc1ccccc1)C(N)=O` [SAH-BCL9B], the Kd in data set [1] stood at 0.192 µM; in data set [2], 0.142 µM.

Turning to `Cc1cc(-c2ncc(CC(=O)Nc3ccc(-c4cnccn4)cn3)cc2C)ccn1` [LGK-974], the IC50 in data set [3] (Homo sapiens, COLO 320DM) is 18.5 µM.

Turning to `O=C1[C@H](Cc2ccc(O)cc2)N2C(=O)CCN(C(=O)NCc3ccccc3)[C@H]2CN1Cc1cccc2ccccc12` [ICG-001], the IC50 in data set [3] (CellTiter-Glo) was 15 µM.

“hsBCL9CT-24 (hydrocarbon-stapled BCL9-HD2 peptide)” had a Kd in data set [7] of 0.00421 µM.
